From ChEMBL document CHEMBL3045116, “Synthesis and biological evaluation of 2-(5-substituted-1-((diethylamino)methyl)-2-oxoindolin-3-ylidene)-N-substituted-hydrazinecarbothioamides” (Med Chem Res, 2013)

Columns and labels:
[1] = test system: Human alphaherpesvirus 2; assay: Antiviral activity against Human herpesvirus 2 strain G infected human HEL cells assessed as reduction of virus-induced cytopathic effect after 3 days by colorimetric formazan-based MTS assay; type: functional, organism-based; conditions: Human alphaherpesvirus 2, strain G, 72 h
How it was run: (§1)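 Confluent cell monolayers were infected with 100 CCID50 of virus, and serial dilutions of compound were added at the time of infection.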

[2] = Cytotoxicity against Felis catus (cat) CRFK cells assessed as change in cellular morphology; type: cell-based; conditions: crfk
How it was run: (§2)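 Uninfected cells were exposed to compound in parallel with the antiviral cultures. The read-out is the minimum cytotoxic concentration that causes a microscopically detectable alteration of normal cell morphology.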

[3] = test system: Vesicular stomatitis virus; assay: Antiviral activity against Vesicular stomatitis virus infected human HEL cells assessed as reduction of virus-induced cytopathic effect after 3 days by colorimetric formazan-based MTS assay; type: functional, organism-based; conditions: 72 h; how it was run: as §1
[4] = test system: Respirovirus muris; assay: Antiviral activity against Sendai virus infected African green monkey Vero cells assessed as reduction of virus-induced cytopathic effect after 3 days by colorimetric formazan-based MTS assay; type: functional, organism-based; conditions: 72 h
[5] = test system: Salmonella typhi; assay: Antibacterial activity against Salmonella enterica subsp. enterica serovar Typhi assessed as growth inhibition at 50 ug/ml by cup-plate method (reference value: 8 to 10 mm); type: functional; conditions: read-out: DIZ
[6] = test system: Human alphaherpesvirus 1; assay: Antiviral activity against acyclovir-resistant thymidine kinase negative Human herpesvirus 1 strain KOS infected human HEL cells assessed as reduction of virus-induced cytopathic effect after 3 days by colorimetric formazan-based MTS assay; type: functional, organism-based; conditions: Human alphaherpesvirus 1, KOS, 72 h; how it was run: as §1
[7] = test system: Influenza A virus H3N2; assay: Antiviral activity against Influenza A virus H3N2 infected MDCK cells assessed as reduction of virus-induced cytopathic effect after 3 days by colorimetric formazan-based MTS assay; type: functional, organism-based; conditions: 72 h; how it was run: as §1
[8] = test system: Punta Toro virus; assay: Antiviral activity against Punta Toro virus infected in African green monkey Vero cells assessed as reduction of virus-induced cytopathic effect after 3 days by colorimetric formazan-based MTS assay; type: functional, organism-based; conditions: 72 h; how it was run: as §1
[9] = test system: Escherichia coli; assay: Antibacterial activity against Escherichia coli assessed as growth inhibition at 50 ug/ml by cup-plate method (reference value: 8 to 10 mm); type: functional; conditions: read-out: DIZ
[10] = Cytotoxicity against Homo sapiens (human) HEL cells assessed as change in cellular morphology; type: cell-based
[11] = test system: Influenza B virus; assay: Antiviral activity against Influenza B virus infected in MDCK cells assessed as reduction of virus-induced cytopathic effect after 3 days by colorimetric formazan-based MTS assay; type: functional, organism-based; conditions: 72 h; how it was run: as §1
[12] = test system: Felid alphaherpesvirus 1; assay: Antiviral activity against Felid herpesvirus 1 infected cat CRFK cells assessed as reduction of virus-induced cytopathic effect after 3 days by colorimetric formazan-based MTS assay; type: functional, organism-based; conditions: Felid alphaherpesvirus 1, CRFK, 72 h
How it was run: (§3)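 Cells grown to confluency in 96-well plates ([…], Vero for lines 9–10) were infected with 100 CCID50 of virus, and serial compound dilutions were added at infection. Plates were incubated at 37 °C for 3 days, until complete CPE appeared in untreated virus controls.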

[13] = test system: Aspergillus niger; assay: Antifungal activity against Aspergillus niger assessed as growth inhibition at 50 ug/ml by cup-plate method (reference value: 8 to 10 mm); type: functional; conditions: read-out: DIZ
[14] = (§4) Cytotoxicity against Homo sapiens (human) HeLa cells assessed as change in cellular morphology; type: cell-based; conditions: HeLa cells; how it was run: as §2
[15] = test system: HeLa; assay: as §4; type: cell-based; conditions: hela; how it was run: as §2
[16] = test system: CCRF-CEM; assay: Cytotoxicity against Homo sapiens (human) CEM cells assessed as growth inhibition after 72 hr by coulter counter analysis; type: functional, cell-based
How it was run: (§5)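 Cells in growth medium were allowed to proliferate with variable compound amounts at 37 °C in a humidified CO2 atmosphere. Incubation ran 48 h for L1210, 72 h for CEM and 96 h for HeLa. Cells were then counted with a Coulter counter.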

[17] = test system: Staphylococcus aureus; assay: Antibacterial activity against Staphylococcus aureus assessed as growth inhibition at 50 ug/ml by cup-plate method (reference value: 8 to 10 mm); type: functional; conditions: read-out: DIZ
[18] = test system: Respiratory syncytial virus; assay: Antiviral activity against Respiratory syncytial virus infected human HeLa cells assessed as reduction of virus-induced cytopathic effect after 3 days by colorimetric formazan-based MTS assay; type: functional, organism-based; conditions: 72 h; how it was run: as §1
[19] = test system: Coxsackievirus B4; assay: Antiviral activity against Human coxsackievirus B4 infected African green monkey Vero cells assessed as reduction of virus-induced cytopathic effect after 3 days by colorimetric formazan-based MTS assay; type: functional, organism-based; conditions: Enterovirus B, 72 h; how it was run: as §1
[20] = test system: Mammalian orthoreovirus 1; assay: Antiviral activity against Mammalian orthoreovirus 1 infected African green monkey Vero cells assessed as reduction of virus-induced cytopathic effect after 3 days by colorimetric formazan-based MTS assay; type: functional, organism-based; conditions: Mammalian orthoreovirus 1, Vero, 72 h; how it was run: as §3
[21] = test system: Vaccinia virus; assay: Antiviral activity against Vaccinia virus infected human HEL cells assessed as reduction of virus-induced cytopathic effect after 3 days by colorimetric formazan-based MTS assay; type: functional, organism-based; conditions: Orthopoxvirus vaccinia, 72 h; how it was run: as §1
[22] = test system: Human alphaherpesvirus 1; assay: Antiviral activity against Human herpesvirus 1 strain KOS infected human HEL cells assessed as reduction of virus-induced cytopathic effect after 3 days by colorimetric formazan-based MTS assay; type: functional, organism-based; conditions: Human alphaherpesvirus 1, KOS, 72 h; how it was run: as §1
[23] = test system: Coxsackievirus B4; assay: Antiviral activity against Human coxsackievirus B4 infected human HeLa cells assessed as reduction of virus-induced cytopathic effect after 3 days by colorimetric formazan-based MTS assay; type: functional, organism-based; conditions: Enterovirus B, 72 h; how it was run: as §1
[24] = Inhibition of beta lactamase assessed as time for decolorization of iodine (reference value: 79.5 secs)
[25] = test system: Bacillus subtilis; assay: Antibacterial activity against Bacillus subtilis assessed as growth inhibition at 50 ug/ml by cup-plate method (reference value: 8 to 10 mm); type: functional; conditions: read-out: DIZ
[26] = Cytotoxicity against Chlorocebus aethiops (African green monkey) Vero cells assessed as change in cellular morphology; type: cell-based; conditions: chlorocebus sabaeus
[27] = test system: Vesicular stomatitis virus; assay: Antiviral activity against Vesicular stomatitis virus infected human HeLa cells assessed as reduction of virus-induced cytopathic effect after 3 days by colorimetric formazan-based MTS assay; type: functional, organism-based; conditions: 72 h; how it was run: as §1
[28] = test system: Candida albicans; assay: Antifungal activity against Candida albicans assessed as growth inhibition at 50 ug/ml by cup-plate method (reference value: 8 to 10 mm); type: functional; conditions: read-out: DIZ
[29] = (§6) Cytotoxicity against MDCK cells assessed as change in cellular morphology; type: cell-based, Canis lupus familiaris; conditions: dog, MDCK cells; how it was run: as §2
[30] = test system: MDCK; assay: as §6; type: cell-based, Canis lupus familiaris; conditions: dog, mdck; how it was run: as §2
[31] = Inhibition of beta lactamase assessed as increase in time taken for iodine decolorization relative to control; parameters: concentration or dose not given beside the values; conditions: concentration not given here
[32] = test system: Proteus vulgaris; assay: Antibacterial activity against Proteus vulgaris assessed as growth inhibition at 50 ug/ml by cup-plate method (reference value: 8 to 10 mm); type: functional; conditions: read-out: DIZ
[33] = test system: Influenza A virus; assay: Antiviral activity against Unidentified Influenza A virus (H1N1) infected MDCK cells assessed as reduction of virus-induced cytopathic effect after 3 days by colorimetric formazan-based MTS assay; type: functional, organism-based; conditions: 72 h; how it was run: as §1
[34] = test system: L1210; assay: Cytotoxicity against Mus musculus (mouse) L1210 cells assessed as growth inhibition after 48 hr by coulter counter analysis; type: functional, cell-based; conditions: L1210, 48 h; how it was run: as §5
[35] = test system: Feline infectious peritonitis virus; assay: Antiviral activity against Feline Infectious peritonitis virus infected cat CRFK cells assessed as reduction of virus-induced cytopathic effect after 3 days by colorimetric formazan-based MTS assay; type: functional, organism-based; conditions: Alphacoronavirus 1, CRFK, 72 h; how it was run: as §1
[36] = test system: Klebsiella pneumoniae; assay: Antibacterial activity against Klebsiella pneumoniae assessed as growth inhibition at 50 ug/ml by cup-plate method (reference value: 8 to 10 mm); type: functional; conditions: read-out: DIZ
[37] = test system: Human respirovirus 3; assay: Antiviral activity against Human parainfluenza virus 3 infected African green monkey Vero cells assessed as reduction of virus-induced cytopathic effect after 3 days by colorimetric formazan-based MTS assay; type: functional, organism-based; conditions: Human respirovirus 3, Vero, 72 h; how it was run: as §3

SMILES	EC50 [1]	CC50 [2]	EC50 [3]	EC50 [4]	zone of inhibition at 50 µg/mL [5]	EC50 [6]	EC50 [7]	EC50 [8]	zone of inhibition at 50 µg/mL [9]	MCC [10]	EC50 [11]	EC50 [12]	zone of inhibition at 50 µg/mL [13]	MCC [14]	CC50 [15]	IC50 [16]	zone of inhibition at 50 µg/mL [17]	EC50 [18]	EC50 [19]	EC50 [20]	other results
CCN(CC)CN1C(=O)/C(=N/NC(=S)Nc2ccc(C)cc2)c2cc(Cl)ccc21	> 20 µM	17.5 µM	> 20 µM	> 4 µM	11 mm	> 20 µM	> 0.8 µM	> 4 µM	21 mm	100 µM	> 0.8 µM	> 4 µM	11 mm	≥ 4 µM	> 100 µM	4.6 µM	11 mm	> 4 µM	> 4 µM	> 4 µM	EC50 [21]: > 20 µM; EC50 [22]: > 20 µM; EC50 [23]: > 4 µM; TIME [24]: 0.0335 h; zone of inhibition at 50 µg/mL [25]: 11 mm; MCC [26]: ≥ 4 µM; EC50 [27]: > 4 µM; zone of inhibition at 50 µg/mL [28]: 11 mm; MCC [29]: 4000 nM; CC50 [30]: 11.3 µM; inhibition [31]: 34.1%; zone of inhibition at 50 µg/mL [32]: 11 mm; EC50 [33]: > 0.8 µM; IC50 [34]: 9.5 µM; EC50 [35]: > 4 µM; zone of inhibition at 50 µg/mL [36]: 11 mm; EC50 [37]: > 4 µM
CCN(CC)CN1C(=O)/C(=N/NC(=S)Nc2ccc(C)cc2)c2ccccc21	12 µM	3.8 µM	> 20 µM	> 20 µM	21 mm	≥ 20 µM	> 0.16 µM	> 20 µM	21 mm	100 µM	> 0.16 µM	> 0.8 µM	11 mm	≥ 20 µM	10.7 µM	12 µM	21 mm	> 20 µM	> 20 µM	> 20 µM	EC50 [21]: 11 µM; EC50 [22]: 14 µM; EC50 [23]: > 20 µM; TIME [24]: 0.0405 h; zone of inhibition at 50 µg/mL [25]: 21 mm; MCC [26]: 100 µM; EC50 [27]: > 20 µM; zone of inhibition at 50 µg/mL [28]: 11 mm; MCC [29]: 800 nM; CC50 [30]: 0.2 µM; inhibition [31]: 45.5%; zone of inhibition at 50 µg/mL [32]: 11 mm; EC50 [33]: > 0.16 µM; IC50 [34]: 29 µM; EC50 [35]: > 0.8 µM; zone of inhibition at 50 µg/mL [36]: 11 mm; EC50 [37]: > 20 µM
CCN(CC)CN1C(=O)/C(=N/NC(=S)Nc2ccc(Cl)cc2)c2ccccc21	15 µM	4 µM	> 20 µM	> 4 µM	11 mm	≥ 20 µM	> 0.16 µM	> 4 µM	21 mm	100 µM	> 0.16 µM	> 0.8 µM	11 mm	≥ 4 µM	9.8 µM	10 µM	11 mm	> 4 µM	> 4 µM	> 4 µM	EC50 [21]: ≥ 20 µM; EC50 [22]: 15 µM; EC50 [23]: > 4 µM; TIME [24]: 0.036 h; zone of inhibition at 50 µg/mL [25]: 21 mm; MCC [26]: 20 µM; EC50 [27]: > 4 µM; zone of inhibition at 50 µg/mL [28]: 11 mm; MCC [29]: 800 nM; CC50 [30]: 0.4 µM; inhibition [31]: 38.7%; zone of inhibition at 50 µg/mL [32]: 11 mm; EC50 [33]: > 0.16 µM; IC50 [34]: 11 µM; EC50 [35]: > 0.8 µM; zone of inhibition at 50 µg/mL [36]: 11 mm; EC50 [37]: > 4 µM
CCN(CC)CN1C(=O)/C(=N/NC(N)=S)c2cc(Cl)ccc21	> 100 µM	> 100 µM	> 100 µM	> 100 µM	11 mm	> 100 µM	> 20 µM	> 100 µM	11 mm	> 100 µM	> 20 µM	> 100 µM	11 mm	> 100 µM	> 100 µM	71 µM	21 mm	> 100 µM	> 100 µM	> 100 µM	EC50 [21]: 20 µM; EC50 [22]: > 100 µM; EC50 [23]: > 100 µM; TIME [24]: 0.0338 h; zone of inhibition at 50 µg/mL [25]: 11 mm; MCC [26]: > 100 µM; EC50 [27]: > 100 µM; zone of inhibition at 50 µg/mL [28]: 11 mm; MCC [29]: 100000 nM; CC50 [30]: 78.3 µM; inhibition [31]: 34.6%; zone of inhibition at 50 µg/mL [32]: 11 mm; EC50 [33]: > 20 µM; IC50 [34]: 148 µM; EC50 [35]: > 100 µM; zone of inhibition at 50 µg/mL [36]: 11 mm; EC50 [37]: > 100 µM
